Results: ChEMBL document CHEMBL1132701, “Orally active isoxazoline glycoprotein IIb/IIIa antagonists with extended duration of action” (J Med Chem, 1999)

Columns and labels:
Homo sapiens [1] = species on record: Homo sapiens; assay: The compound was tested for their ability to inhibit ADP-stimulated platelet aggregation in human platelet rich plasma; type: functional
Method in brief: (§1)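 IC50 for inhibition of ADP-induced aggregation in human platelet-rich plasma, determined in three donors.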

Canis familiaris [2] = assay: Inhibition of ex vivo platelet aggregation in dogs after 24 hr of administration of iv bolus dose of 0.025 mg/kg; type: functional; settings: Canis lupus familiaris
Method in brief: (§2)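 Dogs received an iv bolus, mostly 0.025 mg/kg, with some tested at 0.05 mg/kg. Blood was sampled at 1, 5 and 24 h postdose. Ex vivo platelet aggregation was stimulated with ADP (100 μM) and reported as % inhibition; n = 2.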

Canis familiaris [3] = species on record: Canis familiaris; assay: The compound was tested for their ability to inhibit ADP-stimulated platelet aggregation in dog platelet rich plasma; type: functional; settings: Canis lupus familiaris
[4] = molecular target: Integrin alpha-IIb/beta-3 (Canis familiaris); assay: Dissociation constant for activated Fibrinogen Receptor
[5] = molecular target: Integrin alpha-IIb/beta-3 (Canis familiaris); assay: Dissociation constant for unactivated Fibrinogen Receptor
Canis familiaris [6] = assay: Inhibition of ex vivo platelet aggregation in dogs after 24 hr of administration of iv bolus dose of 0.05 mg/kg; type: functional; settings: Canis lupus familiaris; method in brief: as §2
Canis familiaris [7] = assay: Inhibition ex vivo platelet aggregation by the compound in dogs after 5 hr of administration of iv bolus dose of 0.025 mg/kg; type: functional; settings: Canis lupus familiaris; method in brief: as §2
Canis familiaris [8] = assay: Inhibition ex vivo platelet aggregation by the compound in dogs after 6 hr of administration of oral dose of 0.3 mg/kg; settings: Canis lupus familiaris
[9] = molecular target: Integrin alpha-IIb/beta-3 (Canis familiaris); assay: Dissociation constant for activated Fibrinogen Receptor; remark: listed apart in the source
Canis familiaris [10] = assay: Inhibition of ex vivo platelet aggregation by the compound in dogs after 1 hr of administration of iv bolus dose of 0.025 mg/kg; type: functional; settings: Canis lupus familiaris; method in brief: as §2
Homo sapiens [11] = species on record: Homo sapiens; assay: The compound was tested against free acid of DMP 754 to inhibit ADP-stimulated platelet aggregation in human platelet rich plasma; type: functional; method in brief: as §1
Canis familiaris [12] = assay: Inhibition ex vivo platelet aggregation by the compound in dogs after 1 hr of administration of oral dose of 0.3 mg/kg; settings: Canis lupus familiaris
Canis familiaris [13] = assay: Inhibition ex vivo platelet aggregation by the compound in dogs after 24 hr of administration of oral dose of 0.3 mg/kg; settings: Canis lupus familiaris
[14] = molecular target: Integrin alpha-IIb/beta-3 (Canis familiaris); assay: Dissociation constant for unactivated Fibrinogen Receptor; remark: listed apart in the source
Canis familiaris [15] = species on record: Canis familiaris; assay: The compounds were tested for their ability to inhibit ADP-stimulated platelet aggregation in dog platelet rich plasma; type: functional; settings: Canis lupus familiaris
Canis familiaris [16] = assay: Compounds having IC50 values less than 100 nM in the PRP assay were assessed for their ability to inhibit ex vivo platelet aggregation in dogs after 5 hr of administration of iv bolus dose of 0.025 mg/kg; type: functional; settings: Canis lupus familiaris; method in brief: as §2

| SMILES | IC50 (Homo sapiens [1]) | inhibition in vivo at 0.025 mg/kg (Canis familiaris [2]) | also measured |
| --- | --- | --- | --- |
| N=C(N)c1ccc(C2=NOC(CC(=O)NC[C@H](NS(=O)(=O)c3cccc4nsnc34)C(=O)O)C2)cc1 (stereo partly drawn) | 91 nM | 0% |  |
| Cc1noc(C)c1S(=O)(=O)N[C@H](CNC(=O)C[C@@H]1CC(c2ccc(C(=N)N)cc2)=NO1)C(=O)O | 120 nM |  | IC50 (Canis familiaris [3]): 170 nM; Kd [4]: 186 nM; Kd [5]: 253 nM |
| N=C(N)c1ccc(C2=NOC(CC(=O)NC[C@H](NS(=O)(=O)c3cccc4cccnc34)C(=O)O)C2)cc1 (stereo partly drawn) | 81 nM | 67% |  |
| N=C(N)c1ccc(C2=NOC(CC(=O)NC[C@H](NS(=O)(=O)Cc3ccccc3)C(=O)O)C2)cc1 (stereo partly drawn) | 39 nM | 26% |  |
| N=C(N)c1ccc(C2=NOC(CC(=O)NC[C@H](NS(=O)(=O)c3ccc(C(F)(F)F)cc3)C(=O)O)C2)cc1 (stereo partly drawn) | 170 nM |  |  |
| Cc1cccc(S(=O)(=O)N[C@@H](CNC(=O)C[C@@H]2CC(c3ccc(C(=N)N)cc3)=NO2)C(=O)O)c1 [listing 1 of 2 here] | 35 nM |  |  |
| Cc1noc(C)c1S(=O)(=O)N[C@H](CNC(=O)C[C@H]1CC(c2ccc(C(=N)N)cc2)=NO1)C(=O)O | 23 nM |  | IC50 (Canis familiaris [3]): 25 nM; Kd [4]: 5.9 nM; Kd [5]: 24.1 nM |
| CN(Cc1ccccc1)S(=O)(=O)N[C@@H](CNC(=O)CC1CC(c2ccc(C(=N)N)cc2)=NO1)C(=O)O (stereo partly drawn) | 86 nM |  |  |
| Cc1noc(C)c1S(=O)(=O)N[C@@H](CNC(=O)CC1CC(c2ccc(C(=N)N)cc2)=NO1)C(=O)O (stereo partly drawn) | 34 nM | 33% |  |
| N=C(N)c1ccc(C2=NOC(CC(=O)NC[C@H](NS(=O)(=O)c3ccccc3Br)C(=O)O)C2)cc1 (stereo partly drawn) | 36 nM |  | inhibition in vivo at 0.05 mg/kg (Canis familiaris [6]): 100% |
| CCCCS(=O)(=O)N[C@@H](CNC(=O)CC1CC(c2ccc(C(=N)N)cc2)=NO1)C(=O)O (stereo partly drawn) | 42 nM |  |  |
| Cc1cccc(S(=O)(=O)N[C@@H](CNC(=O)C[C@@H]2CC(c3ccc(C(=N)N)cc3)=NO2)C(=O)O)c1 [listing 2 of 2 here] |  | 16% |  |
| Cc1ccc(S(=O)(=O)N[C@@H](CNC(=O)CC2CC(c3ccc(C(=N)N)cc3)=NO2)C(=O)O)o1 (stereo partly drawn) | 160 nM |  |  |
| Cc1ccc(NS(=O)(=O)N[C@@H](CNC(=O)CC2CC(c3ccc(C(=N)N)cc3)=NO2)C(=O)O)cc1 (stereo partly drawn) | 72 nM |  |  |
| Cc1cccc(S(=O)(=O)N[C@@H](CNC(=O)Cc2cc(-c3ccc(C(=N)N)cc3)no2)C(=O)O)c1 | 69 nM |  |  |
| Cc1ccc(S(=O)(=O)N[C@@H](CNC(=O)CC2CC(c3ccc(C(=N)N)cc3)=NO2)C(=O)O)cc1 (stereo partly drawn) | 37 nM |  |  |
| Cc1ccccc1S(=O)(=O)N[C@@H](CNC(=O)C[C@@H]1CC(c2ccc(C(=N)N)cc2)=NO1)C(=O)O | 110 nM |  |  |
| Cc1cccc(S(=O)(=O)N(C)[C@@H](CNC(=O)C[C@H]2CC(c3ccc(C(=N)N)cc3)=NO2)C(=O)O)c1 | 95 nM |  |  |
| N=C(N)c1ccc(C2=NOC(CC(=O)NC[C@H](NS(=O)(=O)c3ccccc3C(F)(F)F)C(=O)O)C2)cc1 (stereo partly drawn) |  | 45% |  |
| CCCCOC(=O)N[C@@H](CNC(=O)C[C@H]1CC(c2ccc(C(=N)N)cc2)=NO1)C(=O)OC [ROXIFIBAN] |  |  | inhibition in vivo at 0.025 mg/kg (Canis familiaris [7]): 38%; inhibition in vivo at 0.3 mg/kg (Canis familiaris [8]): 76%; Kd [9]: 2.83 nM; inhibition in vivo at 0.025 mg/kg (Canis familiaris [10]): 100%; IC50 (Homo sapiens [11]): 50 nM; inhibition in vivo at 0.3 mg/kg (Canis familiaris [12]): 54%; inhibition in vivo at 0.3 mg/kg (Canis familiaris [13]): 11%; Kd [14]: 2.36 nM; IC50 (Canis familiaris [15]): 27 nM |
| Cc1ccccc1S(=O)(=O)N[C@@H](CNC(=O)CC1CC(c2ccc(C(=N)N)cc2)=NO1)C(=O)O (stereo partly drawn) | 41 nM | 99% | inhibition in vivo at 0.025 mg/kg (Canis familiaris [16]): 97% |
| CC(C)NS(=O)(=O)N[C@@H](CNC(=O)CC1CC(c2ccc(C(=N)N)cc2)=NO1)C(=O)O (stereo partly drawn) | 51 nM |  |  |
